We go through four compounds from ChEMBL document CHEMBL1158537, “Antibacterial activities of aminoglycoside antibiotics-derived cationic amphiphiles. Polyol-modified neomycin B-, kanamycin A-, amikacin-, and neamine-based amphiphiles with potent broad spectrum antibacterial activity” (2010).

The subject of assay [1] is Staphylococcus aureus. Kind of assay: Antibacterial activity against methicillin-resistant Staphylococcus aureus ATCC 33592 after 24 hrs by macrobroth dilution method. Format: functional. Particulars: ATCC 33592, 24 h. A digest of the protocol: (§1)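 Reference strains from the American Type Culture Collection were tested by broth macrodilution following CLSI methodology. The read-out was the minimum inhibitory concentration, reported in μg/mL. The same method was used for the Gram-positive and Gram-negative organisms.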
(In general: Broth dilution looks for growth in wells or tubes with falling amounts of substance.)

The test system of assay [2] is Pseudomonas aeruginosa. Nature of the assay: Antibacterial activity against Pseudomonas aeruginosa ATCC 27853 after 24 hrs by macrobroth dilution method. The following applies: ATCC 27853, 24 h. Format: functional. A digest of the protocol: (§2)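 Broth macrodilution was run following CLSI methodology against ATCC reference strains and clinical isolates from the Canadian Intensive Care Unit (CAN-ICU) study, with Gram-positive and Gram-negative organisms tested. The value is the minimum inhibitory concentration, reported in μg/mL.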

The test system of a further assay is Streptococcus pneumoniae. Nature of the assay: Antibacterial activity against Streptococcus pneumoniae ATCC 49619 after 24 hrs by macrobroth dilution method. Format: functional. The following applies: ATCC 49619, 24 h. A digest of the protocol:
as §2

Another assay has as its system Klebsiella pneumoniae. Kind of assay: Antibacterial activity against Klebsiella pneumoniae ATCC 13883 after 24 hrs by macrobroth dilution method. The following applies: ATCC 13883, 24 h.
The test system of assay [3] is Escherichia coli. Nature of the assay: Antibacterial activity against gentamicin-resistant Escherichia coli ATCC 6174 after 24 hrs by macrobroth dilution method. Format: functional. The following applies: ATCC 6174, 24 h. In a few lines:
as §1

Assay [4] relates to Pseudomonas aeruginosa. Kind of assay: Antibacterial activity against Pseudomonas aeruginosa CAN-ICU 62308 after 24 hrs by macrobroth dilution method. Particulars: CAN-ICU 62308, 24 h. In kind it is functional. A digest of the protocol: as §2
For assay [5], the system named is Escherichia coli. Kind of assay: Antibacterial activity against Escherichia coli ATCC 25922 after 24 hrs by macrobroth dilution method. Format: functional. Particulars: ATCC 25922, 24 h. In a few lines:
as §1

Assay [6] has as its system Staphylococcus epidermidis. Kind of assay: Antibacterial activity against methicillin-resistant Staphylococcus epidermidis ATCC 14990 after 24 hrs by macrobroth dilution method. Particulars: ATCC 14990, 24 h. Format: functional.
A further assay relates to Acinetobacter baumannii. Kind of assay: Antibacterial activity against Acinetobacter baumannii CAN-ICU 63169 after 24 hrs by macrobroth dilution method. Format: functional. The following applies: CAN-ICU 63169, 24 h. In a few lines: as §2
Assay [7] concerns Staphylococcus aureus. Kind of assay: Antibacterial activity against Staphylococcus aureus ATCC 29213 after 24 hrs by macrobroth dilution method. In kind it is functional. Particulars: ATCC 29213, 24 h. In a few lines:
as §1

The subject of assay [8] is Escherichia coli. Kind of assay: Antibacterial activity against Escherichia coli CAN-ICU 63074 after 24 hrs by macrobroth dilution method. Format: functional. Particulars: CAN-ICU 63074, 24 h. A digest of the protocol:
as §2

The subject of assay [9] is Stenotrophomonas maltophilia. Nature of the assay: Antibacterial activity against Stenotrophomonas maltophilia CAN-ICU 62585 after 24 hrs by macrobroth dilution method. Format: functional. Particulars: CAN-ICU 62585, 24 h. A digest of the protocol: as §2
In assay [10] the test system is Staphylococcus epidermidis. Nature of the assay: Antibacterial activity against Staphylococcus epidermidis […] after 24 hrs by macrobroth dilution method. Format: functional. A digest of the protocol: as §2

On to `COC[C@H]1O[C@H](O[C@@H]2[C@@H](OC)[C@H](OC3O[C@H](CN)[C@@H](OC)[C@H](OC)[C@H]3OC)[C@@H](N)C[C@H]2N)[C@H](OC)[C@@H](N)[C@@H]1OC.O=C(O)C(F)(F)F` (some centres not stated), for which the MIC in the assay with Staphylococcus aureus [1], with Pseudomonas aeruginosa [2], in the assay with Streptococcus pneumoniae, in the assay on Klebsiella pneumoniae, with Escherichia coli [3] and in the assay on Pseudomonas aeruginosa [4] was above 256 µg/mL each time. Also, the MIC (in the assay on Escherichia coli [5]; in assay [6]; against Acinetobacter baumannii; in the assay on Staphylococcus aureus [7]; in the assay on Escherichia coli [8]; in assay [9]) was above 256 µg/mL throughout. In addition, in [10], the MIC came to 256 µg/mL.

As to `NC[C@H]1OC(O[C@H]2[C@H](OCc3ccccc3)[C@@H](O[C@H]3O[C@H](COCc4ccccc4)[C@@H](OCc4ccccc4)[C@H](N)[C@H]3OCc3ccccc3)[C@H](N)C[C@@H]2N)[C@H](OCc2ccccc2)[C@@H](OCc2ccccc2)[C@@H]1OCc1ccccc1.O=C(O)C(F)(F)F` (some centres not stated), the MIC with Staphylococcus aureus [1] was 8 µg/mL; against Pseudomonas aeruginosa [2] it was above 64 µg/mL; against Streptococcus pneumoniae it was 32 µg/mL; in the assay with Klebsiella pneumoniae it was above 64 µg/mL; against Escherichia coli [3], 32 µg/mL; against Pseudomonas aeruginosa [4], above 64 µg/mL. The MIC in the assay with Escherichia coli [5] is 32 µg/mL; in [6], 8 µg/mL; in the assay with Acinetobacter baumannii, above 64 µg/mL; in the assay on Staphylococcus aureus [7], 8 µg/mL; in the assay with Escherichia coli [8], 16 µg/mL; in [9], above 64 µg/mL. For the same compound, in assay [10], the MIC turned out to be 4 µg/mL.

As to `NC[C@@H]1O[C@H](O[C@H]2[C@@H](OC(=O)Nc3ccc(Cl)cc3)[C@H](O[C@@H]3[C@@H](OC(=O)Nc4ccc(Cl)cc4)[C@H](N)C[C@H](N)[C@H]3O[C@H]3O[C@H](CN)[C@@H](OC(=O)Nc4ccc(Cl)cc4)[C@H](OC(=O)Nc4ccc(Cl)cc4)[C@H]3N)O[C@@H]2COC(=O)Nc2ccc(Cl)cc2)[C@H](N)[C@@H](OC(=O)Nc2ccc(Cl)cc2)[C@@H]1OC(=O)Nc1ccc(Cl)cc1.O=C(O)C(F)(F)F`, the MIC is 64 µg/mL in the assay with Staphylococcus aureus [1]; above 256 µg/mL against Pseudomonas aeruginosa [2]; 128 µg/mL against Streptococcus pneumoniae; 256 µg/mL against Klebsiella pneumoniae; above 256 µg/mL against Escherichia coli [3]; 256 µg/mL in the assay on Pseudomonas aeruginosa [4]. Also, the minimal inhibitory concentration (MIC) was above 256 µg/mL against Escherichia coli [5]; 32 µg/mL in assay [6]; above 256 µg/mL against Acinetobacter baumannii; 64 µg/mL with Staphylococcus aureus [7]; 256 µg/mL with Escherichia coli [8]; 128 µg/mL in [9]. This compound also displayed a minimum inhibitory concentration (MIC) in assay [10] of 16 µg/mL.

Regarding `NC[C@H]1OC(O[C@H]2[C@H](OCc3ccc(Cl)cc3)[C@@H](O[C@H]3O[C@H](COCc4ccc(Cl)cc4)[C@@H](OCc4ccc(Cl)cc4)[C@H](N)[C@H]3OCc3ccc(Cl)cc3)[C@H](N)C[C@@H]2N)[C@H](OCc2ccc(Cl)cc2)[C@@H](OCc2ccc(Cl)cc2)[C@@H]1OCc1ccc(Cl)cc1.O=C(O)C(F)(F)F` (some centres not stated), the MIC is 32 µg/mL against Staphylococcus aureus [1]; above 128 µg/mL with Pseudomonas aeruginosa [2]; 64 µg/mL against Streptococcus pneumoniae; above 128 µg/mL with Klebsiella pneumoniae; 128 µg/mL in the assay on Escherichia coli [3]; above 128 µg/mL with Pseudomonas aeruginosa [4]. For the same compound, the minimal inhibitory concentration (MIC) in the assay with Escherichia coli [5] was 128 µg/mL; in assay [6], 16 µg/mL; against Acinetobacter baumannii, above 128 µg/mL; against Staphylococcus aureus [7], 32 µg/mL; with Escherichia coli [8] it was 64 µg/mL; in assay [9], above 128 µg/mL. 32 µg/mL was the least that counted as inhibitory in assay [10] (MIC).

A word on the MIC: it is the lowest concentration found to suppress growth. Higher therefore signals a less susceptible organism.
